How the values were obtained:
[1] = system: Liver; experiment: Unbound intrinsic clearance in rat liver microsomes at 10 uM preincubated for 5 mins followed by NADPH addition measured after 60 mins by HPLC-UV-MS analysis; format: ADME, microsome; details: 1 h
[2] = target: T1, Bromodomain-containing protein 4 (Homo sapiens, UniProt O60885); experiment: Inhibition of BRD4 in human H1299 cells assessed as decrease in HPV LCR-E2-EP400-mediated transcriptional repression after 24 hrs by Bright-Glo luciferase reporter gene assay; format: cell-based
[3] = target: T1, Bromodomain-containing protein 4; experiment: Binding affinity to human N-terminal His6-tagged BRD4 BD1-BD2 (K57 to K550 residues) after 1 hr using alexa-647 conjugated probe by TR-FRET assay
[4] = system: Liver; experiment: Unbound intrinsic clearance in human liver microsomes at 10 uM preincubated for 5 mins followed by NADPH addition measured after 60 mins by HPLC-UV-MS analysis; format: ADME, microsome; details: 1 h
[5] = Permeability in MDCK cells; format: ADME, cell-based, Canis lupus familiaris; details: dog, read-out: permeability
[6] = system: Liver; experiment: Unbound intrinsic clearance in mouse liver microsomes; format: ADME, microsome
In short: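 Liver microsome stability is expressed as unbound intrinsic clearance, Cl_int,u, in L/hr/kg. Dextromethorphan served as the in-house low-clearance reference control and verapamil as the high-clearance reference control.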

[7] = system: MX1; experiment: Antiproliferative activity against human MX1 cells after 72 hrs by Cell Titer Glo assay; format: functional, cell-based; details: MX1, 72 h

SMILES | CL free [1] [mL/min/kg] | EC50 [2] [nM] | Ki [3] [nM] | CL free [4] [mL/min/kg] | Papp [5] [×10⁻⁶ cm/s] | CL free [6] [mL/min/kg] | EC50 [7] [nM]
CCS(=O)(=O)Nc1ccc(Oc2ccc(Cl)cc2)c(-c2cn(C)c(=O)c3[nH]ccc23)c1 | 200 | 17 | 3.4 | < 96.7 | 21 | 900 | 22
Cn1cc(-c2cc(S(C)(=O)=O)ccc2Oc2ccccc2)c2cc[nH]c2c1=O | 1080 | 50 | 5.8 | 91.7 | 24 | 383 | 52
CCS(=O)(=O)Nc1ccc(Oc2ccccc2)c(-c2cn(C)c(=O)c3[nH]ccc23)c1 | 3330 | 8.1 | 1.5 | < 45 | 22 | 917 | 14
Cn1cc(-c2cc(NS(C)(=O)=O)ccc2Oc2cccnc2)c2cc[nH]c2c1=O | 350 | 67 | 6.3 | 86.7 | 3 | 533 | 34
Cn1cc(-c2ccccc2Oc2ccccc2)c2cc[nH]c2c1=O | 40000 | 480 | 48 | 1670 | 31 | 93300 | 550
COCCc1ccc(OCC(O)CNC(C)C)cc1 (configuration not stated) [METOPROLOL] |  |  |  |  | 36 |  | 
Cn1cc(-c2cc(NS(C)(=O)=O)ccc2OCc2ccccc2)c2cc[nH]c2c1=O | 567 | 120 | 68 | 122 | 24 | 900 | 110
Cn1cc(-c2ccccc2Oc2ccccc2)cc(N)c1=O |  | 8500 | 3000 |  |  |  | > 5000
Cn1cc(-c2cc(NS(=O)(=O)CC(F)(F)F)ccc2Oc2ccccc2)c2cc[nH]c2c1=O | 1270 | 22 | 4.4 | 46.7 | 16 | 650 | 31
CCS(=O)(=O)Nc1ccc(Oc2cncnc2)c(-c2cn(C)c(=O)c3[nH]ccc23)c1 | 48.3 | 170 | 32 | < 33.3 | 1 | 233 | 130
CC(=O)Nc1ccc(Oc2ccccc2)c(-c2cn(C)c(=O)c3[nH]ccc23)c1 | 767 | 26 | 9.8 | 113 | 28 | 3500 | 46
CCS(=O)(=O)Nc1ccc(Oc2ccc(C(F)(F)F)cc2)c(-c2cn(C)c(=O)c3[nH]ccc23)c1 | 583 | 65 | 9 | 128 | 11 | 2830 | 30
COc1ccc2c(c1)[C@]13CCCC[C@@H]1[C@H](C2)N(C)CC3 [DEXTROMETHORPHAN] |  |  |  | 123 |  |  | 
Cn1cc(-c2cc(NS(C)(=O)=O)cnc2Oc2ccccc2)c2cc[nH]c2c1=O | 600 | 88 | 4.1 | 63.3 | 6 | < 93.3 | 46
Cc1sc2c(c1C)C(c1ccc(Cl)cc1)=N[C@@H](CC(=O)OC(C)(C)C)c1nnc(C)n1-2 |  |  |  |  |  |  | 254
CN(C)S(=O)(=O)Nc1ccc(Oc2ccccc2)c(-c2cn(C)c(=O)c3[nH]ccc23)c1 | 4000 | 43 | 2.9 | 233 | 19 | 2330 | 65

SMILES | CL free [1] [mL/min/kg] | EC50 [2] [nM] | Ki [3] [nM] | CL free [4] [mL/min/kg] | Papp [5] [×10⁻⁶ cm/s] | CL free [6] [mL/min/kg] | EC50 [7] [nM]
CCS(=O)(=O)Nc1ccc(OCC(C)(C)C)c(-c2cn(C)c(=O)c3[nH]ccc23)c1 | 433 | 79 | 38 | 283 | 43 | 1030 | 77
CCS(=O)(=O)Nc1ccc(Oc2c(F)cc(F)cc2F)c(-c2cn(C)c(=O)c3[nH]ccc23)c1 | 233 | 19 | 12 | 102 | 21 | 900 | 7.9
Cn1cc(-c2cc(NS(C)(=O)=O)ccc2Oc2ccccc2C(F)(F)F)c2cc[nH]c2c1=O | 250 | 76 | 6.4 | 533 | 7.8 | 1350 | 83
CCS(=O)(=O)Nc1ccc(OC2CCC(N(C)C)CC2)c(-c2cn(C)c(=O)c3[nH]ccc23)c1 (configuration not stated) | < 45 | 270 | 26 | < 26.7 | 2.7 | 125 | 86
CCNC(=O)c1ccc(Oc2ccccc2)c(-c2cn(C)c(=O)c3[nH]ccc23)c1 | 4000 | 70 | 32 | 68.3 | 30 | 717 | 130
Cn1cc(-c2cc(NS(C)(=O)=O)ccc2OC2CCC(F)(F)CC2)c2cc[nH]c2c1=O | 200 | 20 | 19 | < 38.3 | 12 | 717 | 19
Cn1cc(-c2cc(S(N)(=O)=O)ccc2Oc2ccccc2)c2cc[nH]c2c1=O | 1320 | 39 | 3.6 | < 43.3 | 22 | 517 | 56
CCS(=O)(=O)Nc1ccc(OC2CCN(C)CC2)c(-c2cn(C)c(=O)c3[nH]ccc23)c1 | 80 | 880 | 430 | < 28.3 | 0.55 | < 85 | 210
Cn1cc(-c2cc(NS(C)(=O)=O)ccc2OC2CCCCC2)c2cc[nH]c2c1=O | 1600 | 18 | 3.7 | 450 | 23 | 3670 | 14
Cc1cc(-c2ccccc2Oc2ccccc2)c[nH]c1=O |  | 2300 | 1700 |  |  |  | 2400
Cn1cc(-c2cc(NS(C)(=O)=O)ccc2Oc2ccc(F)cc2Cl)c2cc[nH]c2c1=O | 317 | 35 | 3.1 | 233 | 11 | 850 | 27
Cn1cc(-c2cc(C(N)=O)ccc2Oc2ccccc2)c2cc[nH]c2c1=O | 550 | 71 | 14 | 48.3 | 14 | 450 | 120
Cn1cc(-c2ccccc2Oc2ccccc2)ccc1=O |  | 4100 | 890 |  |  |  | 4800
Cn1cc(-c2cc(NS(C)(=O)=O)ccc2OC2CCOCC2)c2cc[nH]c2c1=O | 233 | 90 | 68 | < 30 | 1.7 | < 90 | 72
CCS(=O)(=O)Nc1ccc(Oc2ccc(C#N)cc2)c(-c2cn(C)c(=O)c3[nH]ccc23)c1 | 81.7 | 48 | 9.4 | 41.7 | 11 | < 108 | 17
